Drawing on ChEMBL document CHEMBL1151265, “Steroidal saponins from Smilax medica and their antifungal activity” (2005), this text covers MIC and Activity for five compounds.

≈ marks a conversion by molar mass, not a printed value. A value given as a limit tells only on which side of the number the result lay.

Holding throughout (format): functional
One experiment deals with Nakaseomyces glabratus. The experiment is described as follows: Antifungal activity against Candida glabrata after 48 hrs by spectrophotometry. Particulars: for MIC: Nakaseomyces glabratus, 48 h. Summed up: (§1)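 Broth microdilution MIC against pathogenic human yeast strains. Saponin in malt extract broth (malt extract 15 g, peptone 5 g per L), final 3.12-200 µg/mL, serial dilution, triplicate wells. Each well inoculated with 10 µL of 10^4 CFU/mL suspension, incubated 30 °C for 48 h, growth read at 630 nm. MIC is the lowest concentration with no visible growth.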

Another experiment relates to Candida albicans. Kind of experiment: Antifungal activity against Candida albicans after 48 hrs by spectrophotometry. Particulars: for MIC: Candida albicans, 48 h. Summed up:
as §1

The subject of another experiment is Candida tropicalis. The experiment is described as follows: Antifungal activity against Candida tropicalis after 48 hrs by spectrophotometry. As to conditions: for MIC: Candida tropicalis, 48 h. Summed up:
as §1

What is called MIC is the lowest concentration found to suppress growth. On to `C[C@@H]1CC[C@@]2(OC1)O[C@H]1C[C@H]3[C@@H]4CC[C@@H]5C[C@@H](O[C@@H]6O[C@H](CO[C@@H]7O[C@H](CO)[C@@H](O)[C@H](O)[C@H]7O)[C@@H](O[C@@H]7O[C@H](CO)[C@@H](O)[C@H](O)[C@H]7O)[C@H](O)[C@H]6O[C@@H]6O[C@H](CO)[C@@H](O)[C@H](O)[C@H]6O)CC[C@]5(C)[C@H]4CC[C@]3(C)[C@H]1[C@@H]2C`, for which the results for the MIC in the experiment with Nakaseomyces glabratus, against Candida albicans and against Candida tropicalis were 12.5 µg/mL (≈ 11.7 µM), 25 µg/mL (≈ 23.5 µM) and 50 µg/mL (≈ 46.9 µM), respectively.
Taken in the same sequence, the figures for `C[C@@H]1CC[C@@]2(OC1)O[C@H]1C[C@H]3[C@@H]4CC[C@@H]5C[C@@H](O[C@@H]6O[C@H](CO[C@@H]7O[C@H](CO)[C@@H](O)[C@H](O)[C@H]7O)[C@@H](O[C@@H]7O[C@H](CO)[C@@H](O)[C@H](O)[C@H]7O)[C@H](O)[C@H]6O)CC[C@]5(C)[C@H]4CC[C@]3(C)[C@H]1[C@@H]2C` were 12.5 µg/mL (≈ 13.8 µM), 25 µg/mL (≈ 27.7 µM) and 50 µg/mL (≈ 55.4 µM).
Regarding `CO[C@]1(CC[C@@H](C)CO[C@@H]2O[C@H](CO)[C@@H](O)[C@H](O)[C@H]2O)O[C@H]2C[C@H]3[C@@H]4CC[C@@H]5C[C@@H](O[C@@H]6O[C@H](CO[C@@H]7O[C@H](CO)[C@@H](O)[C@H](O)[C@H]7O)[C@@H](O[C@@H]7O[C@H](CO)[C@@H](O)[C@H](O)[C@H]7O)[C@H](O)[C@H]6O[C@@H]6O[C@H](CO)[C@@H](O)[C@H](O)[C@H]6O)CC[C@]5(C)[C@H]4CC[C@]3(C)[C@H]2[C@@H]1C`, the Activity in the experiment on Nakaseomyces glabratus, in the experiment with Candida albicans and in the experiment with Candida tropicalis was over 200 µg/mL in each case.
For `C[C@@H]1CC[C@@]2(OC1)O[C@H]1C[C@H]3[C@@H]4CC[C@@H]5C[C@@H](O[C@@H]6O[C@H](CO[C@@H]7O[C@H](CO)[C@@H](O)[C@H](O)[C@H]7O)[C@@H](O)[C@H](O)[C@H]6O[C@@H]6O[C@H](CO)[C@@H](O)[C@H](O)[C@H]6O)CC[C@]5(C)[C@H]4CC[C@]3(C)[C@H]1[C@@H]2C` [DISPOROSIDE A], the MIC in the experiment on Nakaseomyces glabratus was 25 µg/mL (≈ 27.7 µM); with Candida albicans it was 25 µg/mL (≈ 27.7 µM); against Candida tropicalis it was 50 µg/mL (≈ 55.4 µM).
As for `CC(=O)N1CCN(c2ccc(OCC3COC(Cn4ccnc4)(c4ccc(Cl)cc4Cl)O3)cc2)CC1` (stereo not given) [KETOCONAZOLE], the MIC turned out to be 0.78 µg/mL (≈ 1.47 µM) with Nakaseomyces glabratus, 0.78 µg/mL (≈ 1.47 µM) in the experiment on Candida albicans and 1.56 µg/mL (≈ 2.94 µM) against Candida tropicalis.
